For test [1], the target named is Fibroblast growth factor receptor 1 (Homo sapiens) (UniProt P11362). Kind of test: Inhibition of FGFR1 at 10 uM by HTRF assay relative to control. In a few lines:
(§1)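 HTRF kinase assay, one panel of kinases. Inhibitor stock 50 µM in 100% DMSO; tested at 10 µM. ATP and substrate at final levels near Km. Final buffer: 50 mM Hepes/NaOH pH 7.4, 40 µM Na3VO4, 0.005% Tween-20, 1 mM DTT, MnCl2 or MgCl2 at kinase-dependent levels. Started by adding ATP/substrate. Reaction run at room temperature, time varied by kinase. Detection mix in 50 mM Hepes pH 7.4, 0.1% BSA, 150 mM KF, incubated ≥1 h at room temperature. Activity expressed as % of uninhibited control; n=2.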

Test [2] can be described thus: Inhibition of PKA at 10 uM by HTRF assay relative to control. In a few lines:
as §1
In general terms: TR-FRET usually uses a lanthanide donor and a delayed reading to cut background.

Test [3] concerns the target Insulin-like growth factor 1 receptor (Homo sapiens) (UniProt P08069). Kind of test: Inhibition of IGF1R at 10 uM by HTRF assay relative to control. The procedure, abridged:
as §1

The target in test [4] is Ribosomal protein S6 kinase alpha-3 (Homo sapiens) (UniProt P51812). The experiment in a line: Inhibition of RSK2 at 10 uM by HTRF assay relative to control. In a few lines: as §1
Test [5] deals with Platelet-derived growth factor receptor beta (Homo sapiens) (UniProt P09619). The experiment in a line: Inhibition of PDGFRbeta at 10 uM by HTRF assay relative to control. In a few lines: as §1
Test [6] concerns the target Focal adhesion kinase 1 (Homo sapiens) (UniProt Q05397). The experiment in a line: Inhibition of FAK at 10 uM by HTRF assay relative to control. The procedure, abridged: as §1
A short description of test [7]: Inhibition of AMPKalpha at 10 uM by HTRF assay relative to control. The procedure, abridged:
as §1

Test [8] addresses T1, Tyrosine-protein kinase ZAP-70 (Homo sapiens) (UniProt P43403).
T1 sequence (whole entry): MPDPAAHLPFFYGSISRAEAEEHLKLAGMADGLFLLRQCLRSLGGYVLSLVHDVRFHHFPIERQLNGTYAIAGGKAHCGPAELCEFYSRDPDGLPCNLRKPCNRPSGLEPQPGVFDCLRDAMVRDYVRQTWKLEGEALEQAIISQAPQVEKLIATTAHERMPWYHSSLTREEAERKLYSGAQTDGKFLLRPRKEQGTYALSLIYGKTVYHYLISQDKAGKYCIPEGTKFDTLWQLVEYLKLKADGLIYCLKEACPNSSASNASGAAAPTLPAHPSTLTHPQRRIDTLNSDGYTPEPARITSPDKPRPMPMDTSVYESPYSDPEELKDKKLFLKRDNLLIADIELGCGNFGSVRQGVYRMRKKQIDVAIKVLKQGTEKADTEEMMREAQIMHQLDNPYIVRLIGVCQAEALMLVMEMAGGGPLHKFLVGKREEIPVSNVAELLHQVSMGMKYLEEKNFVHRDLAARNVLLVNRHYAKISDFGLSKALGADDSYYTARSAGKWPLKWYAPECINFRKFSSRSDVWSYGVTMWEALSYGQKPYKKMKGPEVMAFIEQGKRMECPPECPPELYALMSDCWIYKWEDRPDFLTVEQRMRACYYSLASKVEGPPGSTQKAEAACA
Kind of test: Inhibition of ZAP70 at 10 uM by HTRF assay relative to control. In a few lines:
as §1

The target in test [9] is Mitogen-activated protein kinase 1 (Homo sapiens) (UniProt P28482). The experiment in a line: Inhibition of ERK2 at 10 uM by HTRF assay relative to control. The procedure, abridged:
as §1

Test [10] deals with 3-phosphoinositide-dependent protein kinase 1 (Homo sapiens) (UniProt O15530). The experiment in a line: Inhibition of PDK1 at 10 uM by HTRF assay relative to control.
A short description of test [11]: Inhibition of IRK at 10 uM by HTRF assay relative to control. The procedure, abridged:
as §1

In test [12] the target is Calcium/calmodulin-dependent protein kinase type II subunit alpha (Homo sapiens) (UniProt Q9UQM7). The experiment in a line: Inhibition of CaMK2alpha at 10 uM by HTRF assay relative to control. In a few lines:
as §1

The target in test [13] is MAP kinase-activated protein kinase 2 (Homo sapiens) (UniProt P49137). Kind of test: Inhibition of MAPKAPK2 at 10 uM by HTRF assay relative to control. In a few lines:
as §1

The target of test [14] is Tyrosine-protein kinase ABL1 (Homo sapiens) (UniProt P00519). Kind of test: Inhibition of Abl at 10 uM by HTRF assay relative to control. The procedure, abridged: as §1
In test [15] the target is T2, Mitogen-activated protein kinase 12 (Homo sapiens) (UniProt P53778).
T2 sequence (whole entry): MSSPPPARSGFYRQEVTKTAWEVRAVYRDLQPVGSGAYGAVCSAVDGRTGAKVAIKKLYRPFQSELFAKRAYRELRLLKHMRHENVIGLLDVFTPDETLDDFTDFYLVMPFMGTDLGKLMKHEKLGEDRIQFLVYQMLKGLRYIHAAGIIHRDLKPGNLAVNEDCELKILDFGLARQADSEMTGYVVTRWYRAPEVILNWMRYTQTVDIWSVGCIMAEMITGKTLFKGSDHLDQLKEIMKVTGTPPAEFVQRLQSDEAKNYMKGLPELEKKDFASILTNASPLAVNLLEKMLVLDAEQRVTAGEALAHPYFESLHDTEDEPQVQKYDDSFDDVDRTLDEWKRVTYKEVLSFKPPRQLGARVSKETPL
The experiment in a line: Inhibition of p38-gamma at 10 uM by HTRF assay relative to control. The procedure, abridged: as §1

Test [16] addresses RAC-alpha serine/threonine-protein kinase (Homo sapiens) (UniProt P31749). The experiment in a line: Inhibition of AKT1/PKBalpha at 10 uM by HTRF assay relative to control. In a few lines:
as §1

Test [17] deals with Protein-tyrosine kinase 6 (Homo sapiens) (UniProt Q13882). Kind of test: Inhibition of Brk at 10 uM by HTRF assay relative to control. The procedure, abridged: as §1
For test [18], the target named is Mitogen-activated protein kinase 9 (Homo sapiens) (UniProt P45984). Kind of test: Inhibition of JNK2 at 10 uM by HTRF assay relative to control. The procedure, abridged:
as §1

Inhibition data for 10 compounds are collected here from ChEMBL document CHEMBL1150387, “Development and experimental validation of a docking strategy for the generation of kinase-targeted libraries” (J Med Chem, 2008).

Sequence of Fibroblast growth factor receptor 1 (Homo sapiens) (P11362 22-822 limits assumed): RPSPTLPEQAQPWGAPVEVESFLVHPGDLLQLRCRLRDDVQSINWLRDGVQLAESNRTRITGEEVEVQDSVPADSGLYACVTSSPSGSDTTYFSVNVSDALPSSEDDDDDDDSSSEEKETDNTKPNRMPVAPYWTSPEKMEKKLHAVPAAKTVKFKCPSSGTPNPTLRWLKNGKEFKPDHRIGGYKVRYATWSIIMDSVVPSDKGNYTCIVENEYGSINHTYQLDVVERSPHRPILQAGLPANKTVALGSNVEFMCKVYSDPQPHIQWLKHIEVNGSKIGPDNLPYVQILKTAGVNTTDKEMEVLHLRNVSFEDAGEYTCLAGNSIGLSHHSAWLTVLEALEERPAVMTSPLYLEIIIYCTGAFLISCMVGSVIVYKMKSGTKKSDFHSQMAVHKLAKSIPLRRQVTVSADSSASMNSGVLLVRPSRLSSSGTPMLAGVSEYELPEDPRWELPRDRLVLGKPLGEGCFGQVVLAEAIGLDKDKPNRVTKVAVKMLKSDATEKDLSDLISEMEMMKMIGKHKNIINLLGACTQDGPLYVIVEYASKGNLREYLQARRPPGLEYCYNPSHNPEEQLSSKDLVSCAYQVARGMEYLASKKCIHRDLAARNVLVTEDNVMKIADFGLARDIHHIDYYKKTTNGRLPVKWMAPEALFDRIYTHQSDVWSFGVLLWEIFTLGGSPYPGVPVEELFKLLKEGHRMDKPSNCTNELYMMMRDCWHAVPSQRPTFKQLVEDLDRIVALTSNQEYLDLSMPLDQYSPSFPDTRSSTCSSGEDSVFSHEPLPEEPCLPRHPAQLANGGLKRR
Sequence of Tyrosine-protein kinase ABL1 (Homo sapiens) (P00519 whole entry): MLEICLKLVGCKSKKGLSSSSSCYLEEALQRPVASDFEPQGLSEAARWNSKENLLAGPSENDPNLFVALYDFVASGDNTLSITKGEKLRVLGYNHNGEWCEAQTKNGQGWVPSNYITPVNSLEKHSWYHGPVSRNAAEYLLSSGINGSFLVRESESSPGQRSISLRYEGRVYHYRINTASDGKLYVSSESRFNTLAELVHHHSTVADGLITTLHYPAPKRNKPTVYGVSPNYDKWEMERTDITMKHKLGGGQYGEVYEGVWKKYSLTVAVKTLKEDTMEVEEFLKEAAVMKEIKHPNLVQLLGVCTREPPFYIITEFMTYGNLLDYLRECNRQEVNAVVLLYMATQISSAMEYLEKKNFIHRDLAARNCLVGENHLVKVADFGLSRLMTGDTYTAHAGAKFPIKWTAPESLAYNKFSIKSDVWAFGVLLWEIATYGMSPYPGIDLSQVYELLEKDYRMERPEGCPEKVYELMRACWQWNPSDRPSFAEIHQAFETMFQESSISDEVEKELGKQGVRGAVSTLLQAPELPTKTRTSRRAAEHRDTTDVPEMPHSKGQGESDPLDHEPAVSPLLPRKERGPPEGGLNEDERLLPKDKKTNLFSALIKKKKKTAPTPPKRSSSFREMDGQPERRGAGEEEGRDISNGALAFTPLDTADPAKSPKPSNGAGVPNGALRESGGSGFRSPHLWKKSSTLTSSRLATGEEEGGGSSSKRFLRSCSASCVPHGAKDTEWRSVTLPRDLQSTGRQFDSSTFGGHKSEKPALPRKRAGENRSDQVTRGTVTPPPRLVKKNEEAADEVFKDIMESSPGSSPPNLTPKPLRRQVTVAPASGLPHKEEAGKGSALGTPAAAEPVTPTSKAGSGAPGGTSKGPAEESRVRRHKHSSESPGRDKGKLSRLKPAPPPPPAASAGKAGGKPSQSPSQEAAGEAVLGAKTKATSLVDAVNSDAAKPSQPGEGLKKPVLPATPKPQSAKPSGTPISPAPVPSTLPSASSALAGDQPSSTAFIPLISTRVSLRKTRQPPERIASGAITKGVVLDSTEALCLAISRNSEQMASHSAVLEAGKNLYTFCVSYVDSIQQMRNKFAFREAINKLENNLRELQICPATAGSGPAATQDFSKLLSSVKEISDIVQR
Sequence of 3-phosphoinositide-dependent protein kinase 1 (Homo sapiens) (O15530 whole entry, looked up): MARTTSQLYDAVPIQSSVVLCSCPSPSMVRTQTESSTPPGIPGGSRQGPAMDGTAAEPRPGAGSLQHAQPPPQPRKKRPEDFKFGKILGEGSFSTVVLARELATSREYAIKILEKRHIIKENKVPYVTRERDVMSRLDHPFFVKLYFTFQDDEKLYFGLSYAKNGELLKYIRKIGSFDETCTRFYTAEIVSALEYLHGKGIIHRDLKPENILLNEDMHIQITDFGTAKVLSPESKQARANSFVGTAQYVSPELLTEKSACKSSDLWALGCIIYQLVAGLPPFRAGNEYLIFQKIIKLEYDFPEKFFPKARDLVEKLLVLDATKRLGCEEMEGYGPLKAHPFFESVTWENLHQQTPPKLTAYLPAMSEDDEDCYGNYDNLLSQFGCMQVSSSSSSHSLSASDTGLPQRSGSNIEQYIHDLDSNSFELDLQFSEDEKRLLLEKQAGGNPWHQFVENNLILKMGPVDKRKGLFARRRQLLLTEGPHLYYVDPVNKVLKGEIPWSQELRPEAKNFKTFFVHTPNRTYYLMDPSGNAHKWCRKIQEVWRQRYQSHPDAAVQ
Sequence of MAP kinase-activated protein kinase 2 (Homo sapiens) (P49137 whole entry, looked up): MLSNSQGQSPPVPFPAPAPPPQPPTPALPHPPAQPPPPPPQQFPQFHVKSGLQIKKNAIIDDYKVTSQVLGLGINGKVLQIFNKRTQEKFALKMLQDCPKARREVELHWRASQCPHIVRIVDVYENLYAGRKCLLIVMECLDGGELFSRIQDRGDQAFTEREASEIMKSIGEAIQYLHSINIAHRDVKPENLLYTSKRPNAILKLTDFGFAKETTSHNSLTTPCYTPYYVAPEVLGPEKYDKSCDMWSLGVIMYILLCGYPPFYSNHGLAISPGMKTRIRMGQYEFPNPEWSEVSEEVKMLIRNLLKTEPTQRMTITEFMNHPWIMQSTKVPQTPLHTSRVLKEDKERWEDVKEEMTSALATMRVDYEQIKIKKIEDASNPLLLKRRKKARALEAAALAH
Sequence of RAC-alpha serine/threonine-protein kinase (Homo sapiens) (P31749 whole entry): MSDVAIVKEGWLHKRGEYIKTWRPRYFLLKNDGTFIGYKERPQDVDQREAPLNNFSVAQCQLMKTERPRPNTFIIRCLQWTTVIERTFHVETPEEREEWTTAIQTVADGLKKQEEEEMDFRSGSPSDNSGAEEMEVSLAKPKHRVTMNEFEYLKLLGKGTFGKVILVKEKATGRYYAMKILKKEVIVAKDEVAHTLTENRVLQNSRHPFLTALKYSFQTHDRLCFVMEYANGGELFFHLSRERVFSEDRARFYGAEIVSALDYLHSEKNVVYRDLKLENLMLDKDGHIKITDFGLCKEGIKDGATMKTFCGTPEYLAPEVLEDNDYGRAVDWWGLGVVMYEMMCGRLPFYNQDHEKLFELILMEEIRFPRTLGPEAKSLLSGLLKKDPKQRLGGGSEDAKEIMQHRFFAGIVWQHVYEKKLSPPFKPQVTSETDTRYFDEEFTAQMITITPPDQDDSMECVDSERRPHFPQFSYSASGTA
Sequence of Platelet-derived growth factor receptor beta (Homo sapiens) (P09619 whole entry): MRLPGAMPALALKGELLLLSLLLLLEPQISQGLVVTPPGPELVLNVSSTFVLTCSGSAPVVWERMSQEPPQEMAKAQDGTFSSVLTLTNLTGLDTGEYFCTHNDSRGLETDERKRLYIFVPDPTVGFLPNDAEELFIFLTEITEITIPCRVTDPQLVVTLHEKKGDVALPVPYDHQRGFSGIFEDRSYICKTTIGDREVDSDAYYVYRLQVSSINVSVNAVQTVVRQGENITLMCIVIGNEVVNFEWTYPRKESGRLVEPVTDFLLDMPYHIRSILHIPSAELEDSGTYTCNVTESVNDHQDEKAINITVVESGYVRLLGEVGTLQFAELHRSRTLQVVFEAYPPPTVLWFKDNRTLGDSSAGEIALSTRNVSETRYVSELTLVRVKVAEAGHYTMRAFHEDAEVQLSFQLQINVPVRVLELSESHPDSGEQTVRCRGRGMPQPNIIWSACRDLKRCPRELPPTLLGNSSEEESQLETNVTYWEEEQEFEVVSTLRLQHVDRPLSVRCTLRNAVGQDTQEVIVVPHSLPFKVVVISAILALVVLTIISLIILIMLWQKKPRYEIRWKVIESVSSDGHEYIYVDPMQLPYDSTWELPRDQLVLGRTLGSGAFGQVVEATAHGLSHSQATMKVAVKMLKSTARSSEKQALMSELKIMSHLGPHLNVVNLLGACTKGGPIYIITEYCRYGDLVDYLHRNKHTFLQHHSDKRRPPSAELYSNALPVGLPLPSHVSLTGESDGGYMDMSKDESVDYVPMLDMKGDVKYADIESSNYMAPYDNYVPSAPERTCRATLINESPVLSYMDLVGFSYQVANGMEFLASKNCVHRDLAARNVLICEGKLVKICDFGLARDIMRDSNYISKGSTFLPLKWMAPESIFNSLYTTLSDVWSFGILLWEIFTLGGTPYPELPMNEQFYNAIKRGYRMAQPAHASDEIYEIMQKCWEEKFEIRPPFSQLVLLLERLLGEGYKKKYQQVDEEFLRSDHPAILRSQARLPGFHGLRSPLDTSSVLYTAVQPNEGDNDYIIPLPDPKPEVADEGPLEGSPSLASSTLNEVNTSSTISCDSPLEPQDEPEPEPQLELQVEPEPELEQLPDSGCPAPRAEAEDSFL
Sequence of Mitogen-activated protein kinase 9 (Homo sapiens) (P45984 whole entry, looked up): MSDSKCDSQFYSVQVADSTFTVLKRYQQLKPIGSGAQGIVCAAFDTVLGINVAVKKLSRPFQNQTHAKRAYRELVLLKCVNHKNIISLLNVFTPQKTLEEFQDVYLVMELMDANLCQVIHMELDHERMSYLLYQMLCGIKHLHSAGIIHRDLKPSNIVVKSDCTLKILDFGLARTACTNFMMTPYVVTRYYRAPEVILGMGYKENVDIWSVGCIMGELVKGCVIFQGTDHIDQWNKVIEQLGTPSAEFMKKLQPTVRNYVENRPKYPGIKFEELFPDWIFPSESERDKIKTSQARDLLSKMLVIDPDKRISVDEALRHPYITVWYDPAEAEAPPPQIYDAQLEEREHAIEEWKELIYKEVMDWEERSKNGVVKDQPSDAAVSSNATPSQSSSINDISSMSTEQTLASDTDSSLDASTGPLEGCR

On to `Cc1cccc(CN2CCN(c3cc(N(C)c4cccc(C)c4)ncn3)CC2)c1`, for which the inhibition (usually the drop in the measured response relative to a control, in per cent) came out at 5% in [1]; 0% in [2]; 0% in test [3]; 0% in [4]; 6% in test [5]; 4% in test [6]. The inhibition in test [7] is 4%; in test [8] it was 4%; in test [9], 8%; in [10], 3%; in test [11], 0%; in test [12] it was 0%. In addition, the inhibition in test [13] was 0%; in test [14] it was 2%; in [15], 2%; in test [16], 5%; in [17], 7%; in test [18] it was 5%.

`CN(CCCn1ccnc1)C(=O)[C@@H]1CCCN1c1nccc(Nc2ccccc2)n1`: the inhibition in test [1] was 0%; in test [2] it was 0%; in test [3], 0%; in test [4], 0%; in [5] it was 11%; in test [6] it was 10%. The inhibition turned out to be 15% in test [7]; 3% in test [8]; 0% in test [9]; 1% in [10]; 0% in test [11]; 0% in test [12]. Further, the inhibition in [13] was found to be 2%; in test [14], 2%; in [15] it was 1%; in [16] it was 0%; in test [17] it was 4%; in [18] it was 6%.

With `Cc1cccc(N(C)c2cc(Nc3ccc(CC(=O)Nc4ccc5ncsc5c4)cc3)ncn2)c1`, the inhibition in test [1] was determined as 19%; in test [2], 0%; in test [3], 0%; in test [4], 0%; in test [5] it was 48%; in test [6], 15%. The inhibition in test [7] came to 0%; in [8] it was 5%; in [9], 2%; in [10], 1%; in [11], 0%; in test [12], 0%. For the same compound, the inhibition in [13] amounted to 3%; in test [14], 18%; in test [15], 0%; in test [16], 0%; in [17], 29%; in test [18], 5%.

For `O=C(NCCc1ccc(O)cc1)c1cccc(Nc2nccc(Nc3ccc4ncsc4c3)n2)c1`, the inhibition was found to be 52% in [1]; 0% in [2]; 2% in test [3]; 3% in test [4]; 89% in test [5]; 78% in test [6]. Further, the inhibition in test [7] worked out at 8%; in test [8], 3%; in [9], 0%; in test [10], 0%; in test [11], 1%; in test [12], 0%. Further, the inhibition was 2% in test [13]; 11% in test [14]; 0% in [15]; 0% in test [16]; 18% in test [17]; 39% in test [18].

Take `COC[C@@H]1CCCN1C(=O)[C@@H]1CCCN1c1cc(Nc2cccc(OC)c2)nc(N)n1`: the inhibition came to 0% in test [1]; 0% in test [2]; 5% in [3]; 5% in test [4]; 4% in [5]; 2% in test [6]. The inhibition in test [7] amounted to 2%; in [8], 0%; in [9], 0%; in [10], 0%; in test [11] it was 0%; in test [12], 0%. Also, the inhibition was 2% in [13]; 0% in [14]; 3% in [15]; 0% in test [16]; 17% in test [17]; 2% in test [18].

Regarding `Cc1cc(C(=O)N2CCN(c3ncnc4c3CN(Cc3ccccc3)CC4)CC2)c(C)n1C`, the inhibition in test [1] came to 0%; in test [2], 0%; in test [3] it was 0%; in test [4], 0%; in [5], 5%; in test [6], 0%. In addition, the inhibition turned out to be 0% in test [7]; 0% in test [8]; 2% in test [9]; 0% in test [10]; 0% in [11]; 0% in test [12]. Besides, the inhibition in [13] turned out to be 0%; in [14], 5%; in test [15] it was 0%; in test [16] it was 0%; in [17] it was 22%; in test [18], 3%.

Regarding `Cc1cccc(Oc2ccnc(N3CCC[C@H]3C(=O)NCCCn3ccnc3)n2)c1`, the inhibition in test [1] amounted to 1%; in [2] it was 0%; in test [3], 8%; in test [4], 0%; in test [5], 7%; in [6], 4%. Moreover, the inhibition in test [7] was 9%; in [8], 2%; in test [9], 0%; in test [10], 1%; in [11], 1%; in [12] it was 0%. The inhibition in test [13] amounted to 2%; in test [14], 5%; in test [15] it was 0%; in test [16] it was 0%; in [17] it was 0%; in test [18] it was 7%.

As to `CN(CCc1ccccn1)C(=O)[C@@H]1CCCN1c1nccc(Nc2ccccc2)n1`, the inhibition in test [1] turned out to be 0%; in test [2], 0%; in test [3] it was 0%; in [4] it was 0%; in test [5] it was 5%; in test [6], 2%. In addition, the inhibition in test [7] was determined as 0%; in [8], 3%; in test [9], 3%; in test [10], 0%; in [11] it was 0%; in test [12], 1%. Moreover, the inhibition in [13] was found to be 0%; in test [14] it was 8%; in test [15], 2%; in test [16] it was 1%; in test [17], 0%; in test [18], 2%.

Regarding `COc1cccc(Nc2cc(Nc3cccc(C(=O)NCCCn4ccnc4)c3)nc(N)n2)c1`, the inhibition in [1] worked out at 6%; in test [2] it was 13%; in [3], 8%; in test [4], 0%; in test [5] it was 7%; in [6], 10%. The inhibition came out at 8% in test [7]; 6% in test [8]; 1% in test [9]; 1% in test [10]; 0% in test [11]; 0% in test [12]. Moreover, the inhibition stood at 0% in [13]; 25% in [14]; 17% in [15]; 1% in test [16]; 16% in test [17]; 32% in test [18].

Turning to `COc1cccc(Nc2cc(N3CCC[C@H]3C(=O)NCCN3CCCCC3)nc(N)n2)c1`, the inhibition was found to be 0% in test [1]; 0% in test [2]; 1% in test [3]; 0% in test [4]; 8% in test [5]; 4% in [6]. Further, the inhibition in [7] came out at 0%; in test [8], 2%; in test [9], 0%; in test [10], 0%; in [11], 0%; in test [12], 0%. Besides, the inhibition was determined as 0% in test [13]; 11% in test [14]; 0% in test [15]; 2% in test [16]; 7% in test [17]; 3% in test [18].
